The text below walks through data of ChEMBL document CHEMBL1158358, “Synthesis, antimicrobial and cytotoxic activities of some 5-arylidene-4-thioxo-thiazolidine-2-ones” (Eur J Med Chem, 2009).

≈ marks a conversion by molar mass, not a printed value.

Assay [1] has as its system Serratia marcescens. Kind of assay: Antimicrobial activity against Serratia marcescens UFPEDA 398 at 30 ug/disk after 24 hrs by disk diffusion method. It is filed as functional. As to conditions: UFPEDA 398, 24 h, read-out: IZ.
Assay [2] deals with Escherichia coli. Nature of the assay: Antimicrobial activity against Escherichia coli UFPEDA 224 at 30 ug/disk after 24 hrs by disk diffusion method. It is filed as functional. Particulars: UFPEDA 224, 24 h, read-out: IZ. (Agar diffusion results depend on both activity and mobility in agar.)
Assay [3] relates to Mycolicibacterium smegmatis. Kind of assay: Antimicrobial activity against Mycobacterium smegmatis UFPEDA 71 at 30 ug/disk after 24 hrs by disk diffusion method. It is filed as functional. Particulars: UFPEDA 71, 24 h, read-out: IZ.
The test system of assay [4] is Pseudomonas aeruginosa. Nature of the assay: Antimicrobial activity against Pseudomonas aeruginosa UFPEDA 39 at 30 ug/disk after 24 hrs by disk diffusion method. It is filed as functional. Particulars: UFPEDA 39, 24 h, read-out: IZ.
In assay [5] the test system is Candida albicans. Kind of assay: Antimicrobial activity against Candida albicans UFPEDA 1007 at 25 ug/disk after 48 hrs by disk diffusion method. As to conditions: UFPEDA 1007, 48 h, read-out: IZ. It is filed as functional. In short, it runs like this: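 Preliminary screen: 6 mm paper disks bearing the agent placed on agar plates inoculated with a standardized microbial suspension. Negative control was DMSO-only disks. Inhibition zones are means of n = 3; no zone or a mean zone below 7 mm was scored as no sensitivity.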

Assay [6] concerns Candida albicans. Kind of assay: Antimicrobial activity against Candida albicans UFPEDA 1007 after 48 hrs by twofold serial dilution technique. It is filed as functional. Particulars: UFPEDA 1007, 48 h. In outline:
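MIC was determined by twofold serial dilution. Bacteria were tested in plates at 10⁵ CFU/plate and read after 20 h. C. albicans was tested in tubes at 10³ CFU/tube and read after 48 h. All incubations were at 35 °C. Medium plus DMSO served as the negative control.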

In assay [7] the test system is NCI-H292. Kind of assay: Cytotoxicity against human NCI-H292 cells after 72 hrs by MTT assay. It is filed as functional, cell-based. As to conditions: NCI-H292, 72 h. In short, it runs like this:
(§1)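 MTT antiproliferative assay. Cells were diluted to 10⁵ cells/mL in 96-well plates and preincubated for 24 h at 37 °C in humid 5% CO₂. Compounds or vincristine (reference) were then added. Formazan was dissolved and OD read at 540 nm, compared with medium-only control cells. Run in triplicate.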
For orientation: Tetrazolium assays rely on reduction of a dye to a coloured formazan, in cell work by metabolically active cells.

Assay [8] deals with HEp-2. Kind of assay: Cytotoxicity against human Hep2 cells after 72 hrs by MTT assay. Particulars: HEp-2, 72 h. It is filed as functional, cell-based. In outline: as §1

Regarding `NC[C@H]1O[C@H](O[C@H]2[C@H](O)[C@@H](O[C@H]3O[C@H](CO)[C@@H](O)[C@H](N)[C@H]3O)[C@H](N)C[C@@H]2N)[C@H](O)[C@@H](O)[C@@H]1O` [KANAMYCIN], the zone of inhibition at 30 µg/disc in assay [1] worked out at 45 mm; in assay [2] it was 15 mm; in assay [3] it was 40 mm; in assay [4], 20 mm.

The MIC is the lowest concentration found to suppress growth. Low values mean greater potency, high ones weaker potency. With `CC(=O)N1CCN(c2ccc(OCC3COC(Cn4ccnc4)(c4ccc(Cl)cc4Cl)O3)cc2)CC1` (stereo not drawn) [KETOCONAZOLE], in assay [5], the zone of inhibition at 25 µg/disc was 28 mm. Further, the MIC in assay [6] was at most 1 µg/mL.

For orientation: IC50 means the point on the concentration scale where inhibition reaches its midpoint. Low values mean higher potency, high ones lower potency. With `CC[C@]1(O)C[C@H]2CN(CCc3c([nH]c4ccccc34)[C@@](C(=O)OC)(c3cc4c(cc3OC)N(C=O)[C@H]3[C@@](O)(C(=O)OC)[C@H](OC(C)=O)[C@]5(CC)C=CCN6CC[C@]43[C@@H]65)C2)C1` [VINCRISTINE], the figures for the IC50 in assay [7] and in assay [8] were 0.04 µg/mL (≈ 0.0485 µM) and 0.003 µg/mL (≈ 0.00364 µM), respectively.
